The source made the active and inactive calls.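 How the source made its calls: active means compounds shifting agonist potency at least twofold either way, or pushing peak agonist response below 75% or above 125%; inactive means the rest.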
Target: Metabotropic glutamate receptor 7 (Rattus norvegicus) (UniProt P35400)
Assay: rat mGlu7 allosteric modulation, L-AP4 curve shift, profiling panel, selectivity assay for mGlu5 PAM project, thallium flux, HEK/GIRK cells (AID 588731)
Conditions: L-AP4 CRC shift, at 10 µM; for Emax: measured here: L-AP4 max response with compound
How it was run: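 Assay system: HEK cells with GIRK channels expressing rat mGlu7 receptor / Also added: L-AP4 concentration-response curve / Incubation: dye load 45 min, 37 °C, agonist at 142 s / Read-out: agonist EC50 fold shift and %Emax / Dosing: single test compound concentration of 10 µM final / Technique: GIRK thallium flux fluorescence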

Metabotropic glutamate receptor 7 (Rattus norvegicus), sequence (P35400 whole entry, looked up): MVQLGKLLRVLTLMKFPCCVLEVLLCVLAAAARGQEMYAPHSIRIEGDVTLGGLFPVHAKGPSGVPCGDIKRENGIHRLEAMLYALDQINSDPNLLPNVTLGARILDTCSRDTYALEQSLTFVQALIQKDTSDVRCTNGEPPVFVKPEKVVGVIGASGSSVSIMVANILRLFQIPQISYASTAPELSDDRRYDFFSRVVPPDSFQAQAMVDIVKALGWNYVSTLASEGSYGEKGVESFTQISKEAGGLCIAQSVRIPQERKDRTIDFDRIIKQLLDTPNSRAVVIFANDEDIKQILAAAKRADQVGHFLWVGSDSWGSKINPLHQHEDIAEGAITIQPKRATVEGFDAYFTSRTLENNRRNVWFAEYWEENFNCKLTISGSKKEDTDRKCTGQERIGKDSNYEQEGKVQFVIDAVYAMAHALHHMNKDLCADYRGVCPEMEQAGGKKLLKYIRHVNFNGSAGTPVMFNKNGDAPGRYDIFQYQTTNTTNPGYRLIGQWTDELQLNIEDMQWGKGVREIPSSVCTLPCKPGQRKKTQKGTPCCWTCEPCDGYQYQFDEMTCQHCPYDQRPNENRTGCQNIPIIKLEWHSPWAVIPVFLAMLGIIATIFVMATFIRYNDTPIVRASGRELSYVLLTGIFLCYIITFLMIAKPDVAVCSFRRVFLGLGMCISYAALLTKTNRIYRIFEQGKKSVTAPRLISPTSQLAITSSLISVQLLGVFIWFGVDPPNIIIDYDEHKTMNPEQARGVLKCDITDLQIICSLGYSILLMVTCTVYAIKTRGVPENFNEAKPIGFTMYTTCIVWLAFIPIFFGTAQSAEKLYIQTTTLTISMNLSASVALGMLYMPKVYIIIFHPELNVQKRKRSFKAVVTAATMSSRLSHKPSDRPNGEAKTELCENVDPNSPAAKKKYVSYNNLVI

| fold shift | Emax [%] | Compound |
| --- | --- | --- |
| 1.04 (inactive) | 92 | C[C@@H](NC(=O)c1ccc(C#Cc2cccc(F)c2)cn1)C(C)(C)O |
| 0.77 (inactive) | 92.3 | CC1(NC(=O)c2ccc(C#Cc3cccc(F)c3)cn2)COC1 |
